The list is not random: actives were taken first. Their share in the collection is about 2.5%.
dFosB act = mouse delta FosB homodimer activation; activation, % at 25 µM; P13346; purified delta FosB, TAMRA-CDK5 oligo fluorescence polarization; percent of positive-control signal above neutral wells; 340,000 compounds, 0.99% hits;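 active = mean activation above about 17%, with every replicate also reaching it, limit read from the data, passing the limit was not always enough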
Target sequence (P13346 whole entry, looked up): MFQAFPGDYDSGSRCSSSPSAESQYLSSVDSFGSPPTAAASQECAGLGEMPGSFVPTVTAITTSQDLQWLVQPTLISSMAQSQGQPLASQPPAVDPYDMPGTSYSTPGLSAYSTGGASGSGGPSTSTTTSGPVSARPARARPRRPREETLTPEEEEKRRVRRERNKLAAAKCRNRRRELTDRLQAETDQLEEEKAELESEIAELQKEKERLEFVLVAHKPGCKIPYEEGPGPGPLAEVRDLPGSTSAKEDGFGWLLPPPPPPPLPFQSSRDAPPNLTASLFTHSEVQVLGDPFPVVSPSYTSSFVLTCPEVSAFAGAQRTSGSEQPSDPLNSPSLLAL
VIM-2 inh = inhibitors of Pseudomonas aeruginosa VIM-2 metallo-beta-lactamase. purified VIM-2, nitrocefin hydrolysis, epi-absorbance fluorescence. AID 1527. inhibition, % at 5.6 µM. 290,000 compounds, 0.89% hits;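 active = inhibition above the mean of all tested compounds plus 3 SD, cutoff set per screening run, cut at about 7.5% in these data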;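 also: red hydrolysis product quenches plate fluorescence so inhibitors raise well fluorescence; 0% = enzyme with DMSO and 100% = DMSO without enzyme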
IMP-1 inh = blocks Pseudomonas aeruginosa IMP-1 metallo-beta-lactamase | inhibition, % at 5.6 µM | purified IMP-1, nitrocefin hydrolysis, epi-absorbance fluorescence | 290,000 compounds, 0.45% hits;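 active = inhibition above the mean plus 3 SD of all compounds in the same screening run, cut at about 4.5% in these data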;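 also: 0% = IMP-1 with DMSO and 100% = DMSO wells lacking enzyme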
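Material – recombinant IMP-1 enzyme, purified · Amount – IMP-1 0.2 nM before substrate addition · Medium – HEPES buffer pH 7.1 with ZnSO4 and Brij 35 · Timing – 25 °C, 15 min preincubation, 25 min reaction · Measured by – plate fluorescence quenching by hydrolysis product, ex 480/em 530 nm · Read-out – percent enzyme inhibition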
HTR2A ag = agonists of mouse serotonin 5-HT2A receptor (HTR2A); P35363; CHO-K1 mHTR2A beta-arrestin complementation, luminescence; percent of 30 µM serotonin response; activation, % at 7.6 µM; 360,000 compounds, 0.66% hits; AID 624169;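 active = activation above a run cutoff, the mean activation of all tested compounds plus 3 SD, cut at about 14% in these data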;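 also: 0% = plate median of compound wells and 100% = 30 µM serotonin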
* hit, by the source's call; · = not tested or not shown.

SMILES	dFosB act	VIM-2 inh	IMP-1 inh	HTR2A ag
Cc1cc(NC(=O)COc2ccc3ccccc3c2Br)no1	-8.5	·	·	-4.8
O=C(CN1CCN(C(=O)CNC(=O)c2ccc(N3CCCC3=O)cc2)CC1)Nc1cccc(F)c1	·	·	·	6.8
COc1ccc([C@H]2CC(=O)C=C(c3cccc(OC)c3)C2)cc1	-8.9	·	·	-1.2
CCc1nnc(SCC(=O)Nc2ccc3ccccc3c2)n1N	-10.6	·	·	-0.6
O=C(O)CC/C(=C\c1ccc(Cl)c([N+](=O)[O-])c1)c1nc2ccccc2s1	3.1	9.2*	0.1	1.8
COc1ccc(C(=O)N2CCN(Cc3cc(OC)ccc3OC)CC2)cc1	-5.8	-2.7	-1.6	-3.6
O=C(CSc1nc2nc(-c3cccs3)cc(C(F)(F)F)c2c(=O)[nH]1)NCc1ccco1	-5.4	8.1*	-3.4	0.3
CCN(C(=O)c1cc2c(=O)n3cccc(C)c3nc2s1)C1CCCCC1	-30.6	9.0*	-2.2	0.8
O=C(Cn1nnc(-c2ccccc2F)n1)Nc1ccc(S(=O)(=O)NC2CCCC2)cc1	5.0	1.0	5.0*	-0.1
O=C(O)C[C@H]1c2cc(C(F)(F)F)ccc2S(=O)(=O)N1Cc1ccccc1	5.4	·	·	-3.9
NC(=O)c1ccc(-c2nnn(CC(=O)Nc3cccc(S(=O)(=O)N4CCCC4)c3)n2)cc1	110.5*	·	·	-4.8
CCn1c(=O)c2cc(C(=O)N3CCCC3)sc2c2ccccc21	·	-0.6	-3.7	·
Cc1nc(SCc2nc3ccccc3[nH]2)c2oc3ccccc3c2n1	-5.1	13.2*	-0.9	-5.3
COc1ccc(CCC(=O)N2c3ccccc3N=C(c3ccc(C(F)(F)F)cc3)C2C(=O)NC(C)C)cc1 (stereo not drawn)	·	·	·	-1.7
CN1CCN(c2nc(-c3cccc([N+](=O)[O-])c3)nc3ccccc23)CC1	13.5	8.6*	1.1	-11.8
NC(=O)c1ccsc1NC(=O)Cc1ccc([N+](=O)[O-])cc1	-9.8	0.7	-0.5	-4.1
Cc1ccn2c(Nc3ccc4c(c3)OCO4)c(-c3ccccn3)nc2c1	20.6*	38.8*	-5.2	-6.8
CCc1ccc(NC(=O)CN(CC(=O)Nc2ccc(CC)cc2)CC(C)O)cc1 (stereo not drawn)	-15.6	2.0	18.2*	7.0
C=CCn1c(=N)c(C(=O)NCCCOC)cc2c(=O)n3cc(C)ccc3nc21	2.3	11.4*	-5.1	0.3
COc1ccc(Nc2nc(N3CCOCC3)nc(N3CCOCC3)n2)c(OC)c1	-0.5	-2.2	-2.2	-0.3
O=C1C(CN2CCCC2)CCCC1CN1CCCC1 (stereo not drawn)	1.0	·	·	3.6
O=C(CC1(CC2=NS(=O)(=O)c3ccccc3N2)CCCC1)NCCc1ccccc1	0.0	-3.6	-4.3	0.4
Cc1ccc2nc3c(cc(C(=O)NC4CCCC4)c(=N)n3C3CCCCC3)c(=O)n2c1	-3.6	12.2*	-1.3	-0.1
CC(OC(=O)c1cccc(-n2cnnn2)c1)C(=O)Nc1ccc(F)cc1 (stereo not drawn)	-0.8	-0.3	-1.2	2.4
COc1ccc(-n2nc(C(=O)NCC(=O)NCCCN3CC(C)CC(C)C3)c3ccccc3c2=O)cc1Cl (stereo not drawn)	-21.9	1.6	0.2	1.0
SMILES	dFosB act	VIM-2 inh	IMP-1 inh	HTR2A ag
CCC(C)c1ccccc1N1CC(C(=O)Nc2ccc(N3CCOCC3)cc2)CC1=O (stereo not drawn)	-2.8	·	·	3.1
CCN(C(=O)COC(=O)/C=C/c1cccc([N+](=O)[O-])c1)c1c(N)n(Cc2ccccc2)c(=O)[nH]c1=O	-2.1	·	·	4.2
Cc1ccc2nc(N3CCN(C(=O)c4ccco4)CC3)c3nncn3c2c1	-10.2	3.7	-3.9	4.5
CCOc1ccc(Br)cc1S(=O)(=O)NCC(c1ccc(OC)cc1)N1CCOCC1 (stereo not drawn)	-2.4	·	·	-3.0
CCn1cc(C(=O)NCCN(C)C)c(=O)c2cc(F)c(N3CCN(C)CC3)cc21	-0.9	11.7*	-1.7	-1.2
CCCCCCC(=O)Nc1nc(C)c(-c2csc(Nc3cc(Cl)ccc3C)n2)s1	6.2	-2.9	19.0*	-0.7
COc1cccc(/C=N/NC(=O)c2ccc(COc3ccc(Cl)cc3Cl)o2)c1	-0.7	-5.2	-2.2	-2.8
Cc1cc(/C=C2\SC(=S)NC2=O)c(C)n1C1CC1	-14.6	7.7*	0.1	3.4
Cc1ccccc1NC(=O)c1c(C)[nH]c(=S)c(C#N)c1-c1ccco1	-3.1	-1.3	16.8*	0.8
COc1ccc(Nc2nc(NCc3ccco3)nc(N/N=C/c3ccc(O)cc3)n2)cc1	41.8*	-6.0	-5.1	-6.0
CCc1ccc(NC(=O)C2CCN(S(=O)(=O)c3cnc[nH]3)CC2)cc1	5.4	0.3	12.1*	-3.1
OC1(c2cccs2)CN(c2ccc(Br)cc2)C2=[N+]1CCCS2 (stereo not drawn)	0.6	-1.3	-2.2	-6.0
Cc1ccc(NC(=O)NNC(=O)c2cc3ccccc3cc2O)cc1	93.1*	-0.4	-1.8	3.0
Cc1ccc(S(=O)(=O)NC(C(=O)N2CCN(S(=O)(=O)c3cccc(F)c3)CC2)C(C)C)cc1 (stereo not drawn)	-3.3	·	·	-10.6
CCn1c(SCC(=O)NC2CC2)nnc1-c1ccc(OC)cc1	-1.8	-3.6	-2.6	0.1
Cc1ccc(S(=O)(=O)N2CCOCC2)cc1NC(=O)COC(=O)/C=C/c1ccc(F)cc1	81.2*	·	·	0.8
C=CCn1c2ccccc2c2nnc(SCCN3CCOCC3)nc21	-17.0	11.7*	-2.1	0.9
Cc1ccc(S(=O)(=O)N2C[C@@H]3[C@H]4CC[C@H](C4)[C@@H]3[C@@H](C)[C@H]2c2ccn(Cc3ccccc3)c2)cc1	-4.0	·	·	-2.2
Cc1ccc(-n2nc3c(N4CCC(C(=O)NCc5ccccc5C)CC4)nnc(C)c3c2C)cc1	28.4*	-3.1	-3.2	-5.3
COc1ccc(Nc2nnc(-c3ccc(N4CCOCC4)c([N+](=O)[O-])c3)c3ccccc23)cc1	5.4	2.2	-2.4	30.9*
Cc1cc2c(=O)n(C)c(SCC(=O)Nc3ccccc3C)nc2s1	-7.9	·	·	11.4
O=C(Nc1ccccc1)c1cccc(N2C(=O)C3C4C=CC(C5CC45)C3C2=O)c1 (stereo not drawn)	-16.5	-1.1	-1.1	3.0
O=C(NNC(=O)c1cc(Cl)ccc1O)c1cccc(S(=O)(=O)N2CCOCC2)c1	-5.0	·	·	-8.5
COc1ccc(S(=O)(=O)N(C)C(C)CCc2ccco2)cc1 (stereo not drawn)	-4.1	4.4	4.9*	7.5
COc1ccc(C(=O)N/C(=C/c2ccc(Cl)cc2)C(=O)Nc2ccc(C(=O)O)cc2)cc1	-5.1	-1.6	-1.2	1.8
N#CC(C(=O)NCCc1ccccc1)c1nc2ccccc2nc1N1CCCCC1 (stereo not drawn)	1.3	2.9	-2.5	8.6
CC1=C(C)CC(C(=O)NC2CCCC2)C(C(=O)O)C1 (stereo not drawn)	-4.9	-1.8	-1.7	-1.3
CC(=O)NN1C(=O)c2ccc(Oc3cccc([N+](=O)[O-])c3)cc2C1=O	-1.3	6.4	6.0*	-0.3
